Tests used:
[1] = biological target: T1, Transient receptor potential cation channel subfamily A member 1 (Homo sapiens, UniProt O75762); assay: Activation of TRPA1 channel
Summary of the method: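 Cell lines transfected with TRPA1 and loaded with a calcium-sensitive dye, read on FLIPR. Calcium influx is counted as the change in fluorescence above background. Each material was tested by preincubation or by direct addition. Calcium counts are expressed as a percentage of the control calcium count.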

[2] = biological target: T1, Transient receptor potential cation channel subfamily A member 1; assay: Antagonist activity at human TRPA1 channel assessed as inhibition of allyl isothiocyanate-induced intracellular calcium influx; assay type: functional, cell-based
[3] = biological target: T1, Transient receptor potential cation channel subfamily A member 1; assay: Agonist activity at human TRPA1 channel expressed in CHO cells assessed as increase in intracellular calcium levels; assay type: functional, cell-based
[4] = biological target: T1, Transient receptor potential cation channel subfamily A member 1; assay: Antagonist activity at human TRPA1 channel expressed in CHO cells assessed as inhibition of cinnamaldehyde-induced intracellular calcium influx; assay type: functional, cell-based
[5] = biological target: T1, Transient receptor potential cation channel subfamily A member 1; assay: Antagonist activity at TRPA1 channel at 10 uM; assay type: functional
[6] = biological target: T1, Transient receptor potential cation channel subfamily A member 1; assay: Antagonist activity at TRPA1 channel; assay type: functional
[7] = biological target: T1, Transient receptor potential cation channel subfamily A member 1; assay: Antagonist activity at TRPA1 channel at 1 uM; assay type: functional
[8] = biological target: T1, Transient receptor potential cation channel subfamily A member 1; assay: Agonist activity at human TRPA1 channel expressed in HEK293 cells assessed as increase in membrane currents; assay type: functional, cell-based
[9] = biological target: Transient receptor potential cation channel subfamily V member 1 (Rattus norvegicus, UniProt O35433); assay: Activation of rat TRPV1 channel
[10] = biological target: Transient receptor potential cation channel subfamily M member 8 (Homo sapiens, UniProt Q7Z2W7); assay: Activation of TRPM8 channel
Sequence of Transient receptor potential cation channel subfamily M member 8 (Q7Z2W7 whole entry): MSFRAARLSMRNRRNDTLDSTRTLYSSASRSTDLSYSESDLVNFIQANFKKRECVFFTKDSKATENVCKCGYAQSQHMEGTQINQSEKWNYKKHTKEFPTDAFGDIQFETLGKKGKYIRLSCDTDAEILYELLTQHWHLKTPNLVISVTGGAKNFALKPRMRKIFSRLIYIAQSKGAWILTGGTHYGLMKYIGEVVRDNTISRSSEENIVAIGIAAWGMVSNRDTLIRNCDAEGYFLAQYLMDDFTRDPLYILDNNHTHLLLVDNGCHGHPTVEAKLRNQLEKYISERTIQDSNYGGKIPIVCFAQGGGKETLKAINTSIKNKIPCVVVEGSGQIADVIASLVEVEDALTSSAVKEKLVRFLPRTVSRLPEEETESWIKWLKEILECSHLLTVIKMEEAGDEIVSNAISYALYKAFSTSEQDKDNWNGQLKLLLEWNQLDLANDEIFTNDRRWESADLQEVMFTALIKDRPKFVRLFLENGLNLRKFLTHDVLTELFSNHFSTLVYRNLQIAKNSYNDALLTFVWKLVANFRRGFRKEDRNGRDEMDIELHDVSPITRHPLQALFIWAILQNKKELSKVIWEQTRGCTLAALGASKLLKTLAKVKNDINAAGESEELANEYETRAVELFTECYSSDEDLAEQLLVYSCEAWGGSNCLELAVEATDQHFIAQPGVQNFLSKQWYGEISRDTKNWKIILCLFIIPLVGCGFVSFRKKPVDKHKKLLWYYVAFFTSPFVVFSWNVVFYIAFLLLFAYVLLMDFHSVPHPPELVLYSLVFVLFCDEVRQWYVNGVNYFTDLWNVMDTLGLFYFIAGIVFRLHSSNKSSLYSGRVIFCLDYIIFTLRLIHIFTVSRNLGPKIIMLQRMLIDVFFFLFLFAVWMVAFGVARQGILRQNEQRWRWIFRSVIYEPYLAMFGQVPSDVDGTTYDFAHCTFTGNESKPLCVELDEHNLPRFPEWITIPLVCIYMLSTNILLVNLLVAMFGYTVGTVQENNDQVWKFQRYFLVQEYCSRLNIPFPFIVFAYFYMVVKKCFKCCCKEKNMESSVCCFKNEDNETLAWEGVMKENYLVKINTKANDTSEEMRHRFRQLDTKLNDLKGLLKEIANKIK

[11] = biological target: T1, Transient receptor potential cation channel subfamily A member 1; assay: Agonist activity at human TRPA1 channel expressed in HEK293 cells assessed as increase in intracellular calcium influx; assay type: functional, cell-based
[12] = biological target: T2, Transient receptor potential cation channel subfamily A member 1 (Mus musculus, UniProt Q8BLA8); assay: Antagonist activity at mouse TRPA1 channel expressed in CHO cells assessed as blockade of agonist-induced whole cell conductance by electrophysiology; assay type: functional, cell-based
T2 sequence (Q8BLA8 whole entry): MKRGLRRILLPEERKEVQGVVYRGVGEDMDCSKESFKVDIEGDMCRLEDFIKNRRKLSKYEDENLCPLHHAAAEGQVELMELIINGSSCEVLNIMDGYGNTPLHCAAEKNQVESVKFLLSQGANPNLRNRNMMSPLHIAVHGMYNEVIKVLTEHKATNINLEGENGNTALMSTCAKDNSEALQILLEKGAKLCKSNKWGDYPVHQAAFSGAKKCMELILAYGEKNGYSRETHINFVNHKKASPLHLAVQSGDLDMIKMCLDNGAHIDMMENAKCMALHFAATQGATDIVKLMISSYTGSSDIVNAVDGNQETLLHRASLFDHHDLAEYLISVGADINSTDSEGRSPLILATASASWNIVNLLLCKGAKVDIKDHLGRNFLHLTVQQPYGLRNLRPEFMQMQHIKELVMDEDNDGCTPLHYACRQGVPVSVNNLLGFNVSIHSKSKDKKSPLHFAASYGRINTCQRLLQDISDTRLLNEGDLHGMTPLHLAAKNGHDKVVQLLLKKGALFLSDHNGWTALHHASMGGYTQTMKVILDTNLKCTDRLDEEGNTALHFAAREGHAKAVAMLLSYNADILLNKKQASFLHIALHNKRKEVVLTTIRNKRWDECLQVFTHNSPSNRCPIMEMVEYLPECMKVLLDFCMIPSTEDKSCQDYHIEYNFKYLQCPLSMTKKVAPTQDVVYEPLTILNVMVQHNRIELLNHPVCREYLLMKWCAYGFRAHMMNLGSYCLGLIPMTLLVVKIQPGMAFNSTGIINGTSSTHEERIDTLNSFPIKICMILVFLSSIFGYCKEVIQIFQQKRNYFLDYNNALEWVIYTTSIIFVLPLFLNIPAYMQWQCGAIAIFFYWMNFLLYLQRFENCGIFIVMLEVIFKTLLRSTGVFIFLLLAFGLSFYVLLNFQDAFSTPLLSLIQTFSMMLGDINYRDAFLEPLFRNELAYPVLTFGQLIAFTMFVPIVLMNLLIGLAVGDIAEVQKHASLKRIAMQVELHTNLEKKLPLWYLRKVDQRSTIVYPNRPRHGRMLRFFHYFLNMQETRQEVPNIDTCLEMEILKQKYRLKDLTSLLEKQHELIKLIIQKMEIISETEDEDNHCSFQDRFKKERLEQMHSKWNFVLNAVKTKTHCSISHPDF

[13] = biological target: T1, Transient receptor potential cation channel subfamily A member 1; assay: Activation of human TRPA1 channel
[14] = biological target: Transient receptor potential cation channel subfamily V member 1 (Homo sapiens, UniProt Q8NER1); assay: Activation of TRPV1 channel
[15] = biological target: T2, Transient receptor potential cation channel subfamily A member 1; assay: Agonist activity at mouse TRPA1 channel expressed in CHO cells assessed as increase in intracellular calcium influx; assay type: functional, cell-based
[16] = biological target: T3, Transient receptor potential cation channel subfamily A member 1 (Rattus norvegicus, UniProt Q6RI86); assay: Agonist activity at TRPA1 channel in rat DRG neurons assessed as increase in intracellular calcium influx; assay type: functional, cell-based
T3 sequence (Q6RI86 whole entry): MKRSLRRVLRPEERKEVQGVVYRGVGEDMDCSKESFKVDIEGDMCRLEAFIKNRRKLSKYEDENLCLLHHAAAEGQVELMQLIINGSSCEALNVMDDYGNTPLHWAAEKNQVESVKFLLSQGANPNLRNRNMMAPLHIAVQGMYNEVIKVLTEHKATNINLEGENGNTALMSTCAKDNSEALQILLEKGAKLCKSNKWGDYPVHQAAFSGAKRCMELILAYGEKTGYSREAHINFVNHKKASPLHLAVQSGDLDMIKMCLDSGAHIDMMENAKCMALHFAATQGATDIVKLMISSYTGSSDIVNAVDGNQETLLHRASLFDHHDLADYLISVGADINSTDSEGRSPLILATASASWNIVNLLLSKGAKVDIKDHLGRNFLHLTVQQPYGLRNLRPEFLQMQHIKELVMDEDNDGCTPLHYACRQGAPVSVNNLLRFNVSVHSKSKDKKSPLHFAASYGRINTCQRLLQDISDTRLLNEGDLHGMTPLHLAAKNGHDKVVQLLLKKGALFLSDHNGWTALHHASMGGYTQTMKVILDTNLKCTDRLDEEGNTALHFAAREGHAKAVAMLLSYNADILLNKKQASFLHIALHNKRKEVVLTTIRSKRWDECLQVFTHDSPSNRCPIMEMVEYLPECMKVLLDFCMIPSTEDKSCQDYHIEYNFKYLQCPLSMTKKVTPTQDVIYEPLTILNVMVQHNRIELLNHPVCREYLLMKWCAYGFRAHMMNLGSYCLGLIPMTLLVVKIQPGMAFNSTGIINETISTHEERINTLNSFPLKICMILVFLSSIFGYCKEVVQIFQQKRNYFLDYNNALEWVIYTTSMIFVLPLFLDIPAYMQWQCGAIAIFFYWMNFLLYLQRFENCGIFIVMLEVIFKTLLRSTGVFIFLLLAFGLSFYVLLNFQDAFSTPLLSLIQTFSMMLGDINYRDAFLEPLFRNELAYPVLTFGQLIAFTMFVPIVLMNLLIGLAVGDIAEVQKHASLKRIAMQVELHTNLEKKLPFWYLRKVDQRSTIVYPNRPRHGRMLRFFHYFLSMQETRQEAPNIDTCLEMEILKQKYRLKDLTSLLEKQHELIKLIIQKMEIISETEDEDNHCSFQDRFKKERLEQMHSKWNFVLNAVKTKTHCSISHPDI

[17] = biological target: T3, Transient receptor potential cation channel subfamily A member 1; assay: Agonist activity at rat TRPA1 channel expressed in HEK293 cells assessed as increase in intracellular calcium influx; assay type: functional, cell-based

T1 sequence (O75762 whole entry): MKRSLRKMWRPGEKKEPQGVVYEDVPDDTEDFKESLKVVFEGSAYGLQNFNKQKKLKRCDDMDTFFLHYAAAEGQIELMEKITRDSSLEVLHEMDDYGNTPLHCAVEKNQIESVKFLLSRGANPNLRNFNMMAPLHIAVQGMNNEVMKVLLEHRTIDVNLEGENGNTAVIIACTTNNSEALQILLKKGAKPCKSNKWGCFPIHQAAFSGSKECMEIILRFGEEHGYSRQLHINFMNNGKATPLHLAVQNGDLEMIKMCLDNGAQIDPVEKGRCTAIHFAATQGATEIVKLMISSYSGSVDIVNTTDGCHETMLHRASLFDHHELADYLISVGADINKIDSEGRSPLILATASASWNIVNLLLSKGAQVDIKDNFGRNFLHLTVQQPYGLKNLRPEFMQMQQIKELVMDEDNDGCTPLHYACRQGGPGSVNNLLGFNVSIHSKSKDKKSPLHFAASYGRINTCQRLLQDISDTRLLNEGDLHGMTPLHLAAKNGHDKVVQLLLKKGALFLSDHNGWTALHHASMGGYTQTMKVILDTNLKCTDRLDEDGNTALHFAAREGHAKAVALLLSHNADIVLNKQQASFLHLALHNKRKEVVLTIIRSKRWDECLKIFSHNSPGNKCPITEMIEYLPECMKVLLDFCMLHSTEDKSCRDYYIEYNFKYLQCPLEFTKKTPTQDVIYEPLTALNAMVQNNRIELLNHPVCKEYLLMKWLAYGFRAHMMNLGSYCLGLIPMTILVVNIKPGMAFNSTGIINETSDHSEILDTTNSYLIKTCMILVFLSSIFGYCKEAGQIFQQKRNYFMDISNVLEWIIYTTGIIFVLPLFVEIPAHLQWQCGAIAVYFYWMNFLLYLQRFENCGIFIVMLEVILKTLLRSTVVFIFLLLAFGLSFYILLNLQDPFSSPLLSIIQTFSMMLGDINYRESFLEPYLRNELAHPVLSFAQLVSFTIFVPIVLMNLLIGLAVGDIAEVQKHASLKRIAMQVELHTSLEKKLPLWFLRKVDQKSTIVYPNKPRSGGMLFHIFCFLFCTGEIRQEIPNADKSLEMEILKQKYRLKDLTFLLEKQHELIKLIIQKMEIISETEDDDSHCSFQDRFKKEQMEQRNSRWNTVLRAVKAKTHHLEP

C=C(C)C1CC=C(C=O)CC1 (configuration not stated)
EC50 [1]: 41 µM

Cn1c(=O)c2c(ncn2CC(=O)Nc2nc(-c3cccc(Cl)c3)cs2)n(C)c1=O
IC50 [2]: < 1 µM

CC(C)=CCC/C(C)=C/CC/C(C)=C/CSc1ccccc1C(=O)O [SALIRASIB]
EC50 [3]: 5 µM

CCOc1ccccc1-c1csc(NC(=O)Cn2cnc3c2c(=O)n(C)c(=O)n3C)n1
IC50 [2]: < 1 µM

CCCCC(CC)C1NC(=O)N(SC(Cl)(Cl)Cl)C1=O (configuration not stated) [CHLORDANTOIN]
EC50 [3]: 3 µM

CCC(=N\O)/C(C)=C/c1ccc(C)nc1
IC50 [4]: > 100 µM

CN1C(=O)c2cccc(CC(=O)Nc3nc(-c4ccc(I)cc4)cs3)c2C1=O
inhibition [5]: 95%
IC50 [6]: < 0.25 µM
inhibition [7]: 76%

O=C(O)/C=C1/C(=O)N(Cc2ccccc2)c2ccc(F)cc21
EC50 [8]: 4.45 µM

C=CCS[S+]([O-])CC=C (configuration not stated) [ALLICIN]
EC50 [9]: 51.2 µM

O=C1NC(c2cccc([N+](=O)[O-])c2)=CCN1c1ccccc1O [ICILLIN]
EC50 [10]: 0.06 µM
EC50 [11]: 100 µM

Cn1c(=O)c2c(ncn2CC(=O)Nc2nc(-c3ccc(Br)cc3)cs2)n(C)c1=O
IC50 [2]: < 1 µM

CC1(C)CCC[C@@]2(C)[C@H]1CC[C@@]1(CO1)[C@@H]2CC/C=C(/C=O)CC=O [MIOGADIAL]
EC50 [3]: 0.2 µM

S=C=NCc1ccccc1 [BENZYL ISOTHIOCYANATE]
EC50 [1]: 0.319 µM

CC1CCC(C(C)C)C(O)C1 (configuration not stated) [MENTHOL]
EC50 [12]: 56 µM

C=CCSCC=C [DIALLYL SULFIDE]
EC50 [3]: 254 µM

O=C(O)/C=C1/C(=O)N(CC2CCC2)c2c(F)cccc21
EC50 [8]: 1.16 µM

CN1CCC[C@H]1c1cccnc1 [NICOTINE]
EC50 [1]: 17 µM

CCCCCC(=O)/C=C/C=O
EC50 [13]: 1.9 µM

C=CCSSCC=C
EC50 [3]: 7.55 µM
EC50 [1]: 125 µM

C/C=C/C=C/C=C\CC/C=C/C(=O)NCC(C)(C)O
EC50 [1]: 6.6 µM
EC50 [14]: 1.1 µM

Cn1c(=O)c2c(ncn2CC(=O)Nc2nc(-c3cccc(F)c3)cs2)n(C)c1=O
IC50 [2]: < 1 µM

CN1C(=O)c2cccc(CC(=O)Nc3nc(-c4cc(F)c(OC(F)F)c(F)c4)cs3)c2C1=O
inhibition [5]: 99%
inhibition [7]: 92%

COC(=O)C1=C(C)NC(C)=C(C(=O)OCCN(C)Cc2ccccc2)C1c1cccc([N+](=O)[O-])c1 (configuration not stated) [NICARDIPINE]
EC50 [15]: 0.5 µM

CC(C)CN1C(=O)/C(=C/C(=O)O)c2cc(F)ccc21
EC50 [8]: 4.63 µM

CCCCCC(O)/C=C/C=O (configuration not stated) [4-HYDROXYNON-2-ENAL]
EC50 [16]: 19.9 µM

CN1C(=O)c2cccc(CC(=O)Nc3nc(-c4ccc(C(F)(F)F)c(F)c4)cs3)c2C1=O
inhibition [5]: 100%
inhibition [7]: 97%

CC(C)CN1C(=O)/C(=C/C(=O)O)c2cccc(Cl)c21
EC50 [8]: 0.61 µM

C=C(C)[C@@H]1CCC(C)=C[C@H]1c1c(O)cc(CCCCC)c(C(=O)O)c1O [CANNABIDIOLIC ACID]
EC50 [17]: 12 µM

CCC(=N\O)/C(C)=C/c1cnc2ccccc2c1
IC50 [4]: > 100 µM

CCC(=N\O)/C(C)=C/c1cnccc1C
IC50 [4]: > 100 µM

CO/C(O)=C1\C(C)=NC(C)=C([N+](=O)[O-])[C@@H]1c1ccccc1C(F)(F)F
EC50 [15]: 20.8 µM

O=C(O)/C=C1/C(=O)N(CC2CCCCC2)c2ccccc21
EC50 [8]: 4.4 µM

NC(=O)/C=C1/C(=O)N(CC2CCCC2)c2c(F)cccc21
EC50 [8]: 0.66 µM

C/C=C/C=O [CROTONALDEHYDE]
EC50 [1]: 16 µM

CCOC(=O)C1=C(C)NC(C)=C(C(=O)OC)C1c1cccc([N+](=O)[O-])c1 (configuration not stated) [NITRENDIPINE]
EC50 [15]: 3.8 µM

O=C(O)/C=C1/C(=O)N(CC2CCCC2)c2c(F)cccc21
EC50 [8]: 0.51 µM

CCc1ccc(-c2csc(NC(=O)Cn3cnc4c3c(=O)n(C)c(=O)n4C)n2)cc1
IC50 [2]: < 1 µM

Cc1ccc(C(C)C)cc1O [CARVACROL]
EC50 [11]: 7 µM

CCC(=N\O)/C(C)=C/c1ccc(C(F)(F)F)nc1
IC50 [4]: > 100 µM

Cc1ccc(N=C=O)cc1N=C=O [TOLUENE DIISOCYANATE]
EC50 [11]: 10 µM
